Laboratory results reported in ChEMBL document CHEMBL1145002, “Isoform-selective substrates of nitric oxide synthase” (J Med Chem, 2003).

Legend:
[1] = biological target: T1, Nitric oxide synthase 3 (Homo sapiens) (UniProt P29474); assay: Evaluation as substrate of endothelial nitric oxide synthase by hemoglobin assay using NOHA as control
T1 sequence (whole entry): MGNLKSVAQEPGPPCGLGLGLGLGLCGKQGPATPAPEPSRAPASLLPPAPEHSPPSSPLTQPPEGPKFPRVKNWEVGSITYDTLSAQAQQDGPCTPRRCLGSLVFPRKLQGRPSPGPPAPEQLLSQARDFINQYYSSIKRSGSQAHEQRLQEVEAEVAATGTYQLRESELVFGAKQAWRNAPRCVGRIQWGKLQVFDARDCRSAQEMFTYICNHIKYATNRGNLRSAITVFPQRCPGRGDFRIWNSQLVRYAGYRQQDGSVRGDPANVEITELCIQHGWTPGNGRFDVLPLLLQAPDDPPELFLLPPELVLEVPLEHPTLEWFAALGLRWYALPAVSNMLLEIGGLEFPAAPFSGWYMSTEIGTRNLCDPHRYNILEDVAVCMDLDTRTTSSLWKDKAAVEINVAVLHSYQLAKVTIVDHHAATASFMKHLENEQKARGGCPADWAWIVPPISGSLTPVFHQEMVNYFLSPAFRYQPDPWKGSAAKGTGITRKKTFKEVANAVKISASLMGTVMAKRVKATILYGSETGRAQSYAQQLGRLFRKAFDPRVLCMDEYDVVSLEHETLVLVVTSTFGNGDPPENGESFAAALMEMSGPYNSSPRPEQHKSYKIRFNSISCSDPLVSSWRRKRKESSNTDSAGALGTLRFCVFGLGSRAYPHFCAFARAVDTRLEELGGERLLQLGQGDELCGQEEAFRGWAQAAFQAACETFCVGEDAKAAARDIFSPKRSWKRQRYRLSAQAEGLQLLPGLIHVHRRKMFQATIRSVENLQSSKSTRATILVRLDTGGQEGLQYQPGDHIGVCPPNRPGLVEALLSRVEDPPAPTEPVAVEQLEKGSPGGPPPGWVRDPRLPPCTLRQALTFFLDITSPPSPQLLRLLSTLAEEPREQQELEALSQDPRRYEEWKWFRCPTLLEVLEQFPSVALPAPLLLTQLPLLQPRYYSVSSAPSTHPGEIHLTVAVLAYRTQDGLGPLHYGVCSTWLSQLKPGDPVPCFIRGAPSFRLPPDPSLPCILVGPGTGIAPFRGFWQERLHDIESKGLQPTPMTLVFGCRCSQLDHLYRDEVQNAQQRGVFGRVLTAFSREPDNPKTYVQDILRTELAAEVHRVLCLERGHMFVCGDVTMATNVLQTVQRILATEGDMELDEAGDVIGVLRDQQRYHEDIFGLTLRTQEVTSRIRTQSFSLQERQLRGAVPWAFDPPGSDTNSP
Outline: (§1)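 Oxyhemoglobin-to-methemoglobin conversion was read at 401 nm (ε 38 mM⁻¹ cm⁻¹) at 37 °C to give initial NO rates. Conditions were 0.5–1 unit enzyme in 50 mM HEPES pH 7.4 with 15 μM oxyhemoglobin, SOD, catalase, 200 μM NADPH, 4 μM FAD/FMN, 5 μM BH₄, 2–5 mM DTT and 0.5 mM substrate, plus 1 mM CaCl₂ and 10 μg/mL CaM. Rates are reported relative to NOHA (100%), mean ± SD of ≥3 experiments.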

[2] = biological target: T2, Nitric oxide synthase, inducible (Mus musculus) (UniProt P29477); assay: Evaluation as substrate of Inducible nitric oxide synthase by hemoglobin assay using NOHA as control; format: functional
T2 sequence (whole entry): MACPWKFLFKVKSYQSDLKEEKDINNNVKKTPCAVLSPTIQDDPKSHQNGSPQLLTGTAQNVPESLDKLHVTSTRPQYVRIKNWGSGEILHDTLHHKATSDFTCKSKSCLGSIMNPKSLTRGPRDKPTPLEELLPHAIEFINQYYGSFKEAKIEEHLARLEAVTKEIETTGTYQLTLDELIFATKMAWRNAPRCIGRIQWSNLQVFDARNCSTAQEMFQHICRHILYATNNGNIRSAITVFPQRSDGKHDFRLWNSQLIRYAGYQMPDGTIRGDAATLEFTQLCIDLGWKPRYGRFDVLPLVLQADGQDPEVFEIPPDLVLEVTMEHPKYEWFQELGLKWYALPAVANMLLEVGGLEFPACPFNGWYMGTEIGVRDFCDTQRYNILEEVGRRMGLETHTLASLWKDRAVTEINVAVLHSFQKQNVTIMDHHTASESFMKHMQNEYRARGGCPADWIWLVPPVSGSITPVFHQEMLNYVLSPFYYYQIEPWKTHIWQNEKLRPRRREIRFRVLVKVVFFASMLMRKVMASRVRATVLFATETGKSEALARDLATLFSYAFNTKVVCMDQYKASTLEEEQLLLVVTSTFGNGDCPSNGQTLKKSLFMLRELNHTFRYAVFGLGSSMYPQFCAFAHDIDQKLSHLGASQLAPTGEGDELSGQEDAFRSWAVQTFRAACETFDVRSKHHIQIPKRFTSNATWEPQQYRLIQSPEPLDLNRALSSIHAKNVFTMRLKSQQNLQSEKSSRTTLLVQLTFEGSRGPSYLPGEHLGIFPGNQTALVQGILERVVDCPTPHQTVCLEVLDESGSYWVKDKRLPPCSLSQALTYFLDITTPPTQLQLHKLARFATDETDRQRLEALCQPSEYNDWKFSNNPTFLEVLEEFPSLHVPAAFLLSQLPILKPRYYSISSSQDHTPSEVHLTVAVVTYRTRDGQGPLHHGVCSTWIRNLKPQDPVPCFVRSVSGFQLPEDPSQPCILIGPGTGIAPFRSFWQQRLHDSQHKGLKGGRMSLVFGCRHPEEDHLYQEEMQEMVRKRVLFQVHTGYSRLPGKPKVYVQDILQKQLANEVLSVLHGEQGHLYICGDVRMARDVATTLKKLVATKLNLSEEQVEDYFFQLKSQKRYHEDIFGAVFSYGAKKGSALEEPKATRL
Outline: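 Initial NO-synthesis rate at 37 °C by spectrophotometric oxyhemoglobin assay. The cuvette held 0.5–1 unit enzyme in 50 mM HEPES pH 7.4 with 15 μM oxyhemoglobin, SOD, catalase, 200 μM NADPH, 4 μM FAD/FMN, 5 μM BH₄, 2–5 mM DTT, 0.5 mM substrate and 1 mM magnesium acetate. Methemoglobin formation was followed at 401 nm (ε 38 mM⁻¹ cm⁻¹). Rates are given as % of NOHA, mean ± SD, n≥3.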

[3] = biological target: Nitric oxide synthase 1 (Rattus norvegicus) (UniProt P29476); assay: Evaluation as substrate of Neuronal nitric oxide synthase by hemoglobin assay using NOHA as control; outline: as §1
Chain of Nitric oxide synthase 1 (Rattus norvegicus) (P29476 whole entry): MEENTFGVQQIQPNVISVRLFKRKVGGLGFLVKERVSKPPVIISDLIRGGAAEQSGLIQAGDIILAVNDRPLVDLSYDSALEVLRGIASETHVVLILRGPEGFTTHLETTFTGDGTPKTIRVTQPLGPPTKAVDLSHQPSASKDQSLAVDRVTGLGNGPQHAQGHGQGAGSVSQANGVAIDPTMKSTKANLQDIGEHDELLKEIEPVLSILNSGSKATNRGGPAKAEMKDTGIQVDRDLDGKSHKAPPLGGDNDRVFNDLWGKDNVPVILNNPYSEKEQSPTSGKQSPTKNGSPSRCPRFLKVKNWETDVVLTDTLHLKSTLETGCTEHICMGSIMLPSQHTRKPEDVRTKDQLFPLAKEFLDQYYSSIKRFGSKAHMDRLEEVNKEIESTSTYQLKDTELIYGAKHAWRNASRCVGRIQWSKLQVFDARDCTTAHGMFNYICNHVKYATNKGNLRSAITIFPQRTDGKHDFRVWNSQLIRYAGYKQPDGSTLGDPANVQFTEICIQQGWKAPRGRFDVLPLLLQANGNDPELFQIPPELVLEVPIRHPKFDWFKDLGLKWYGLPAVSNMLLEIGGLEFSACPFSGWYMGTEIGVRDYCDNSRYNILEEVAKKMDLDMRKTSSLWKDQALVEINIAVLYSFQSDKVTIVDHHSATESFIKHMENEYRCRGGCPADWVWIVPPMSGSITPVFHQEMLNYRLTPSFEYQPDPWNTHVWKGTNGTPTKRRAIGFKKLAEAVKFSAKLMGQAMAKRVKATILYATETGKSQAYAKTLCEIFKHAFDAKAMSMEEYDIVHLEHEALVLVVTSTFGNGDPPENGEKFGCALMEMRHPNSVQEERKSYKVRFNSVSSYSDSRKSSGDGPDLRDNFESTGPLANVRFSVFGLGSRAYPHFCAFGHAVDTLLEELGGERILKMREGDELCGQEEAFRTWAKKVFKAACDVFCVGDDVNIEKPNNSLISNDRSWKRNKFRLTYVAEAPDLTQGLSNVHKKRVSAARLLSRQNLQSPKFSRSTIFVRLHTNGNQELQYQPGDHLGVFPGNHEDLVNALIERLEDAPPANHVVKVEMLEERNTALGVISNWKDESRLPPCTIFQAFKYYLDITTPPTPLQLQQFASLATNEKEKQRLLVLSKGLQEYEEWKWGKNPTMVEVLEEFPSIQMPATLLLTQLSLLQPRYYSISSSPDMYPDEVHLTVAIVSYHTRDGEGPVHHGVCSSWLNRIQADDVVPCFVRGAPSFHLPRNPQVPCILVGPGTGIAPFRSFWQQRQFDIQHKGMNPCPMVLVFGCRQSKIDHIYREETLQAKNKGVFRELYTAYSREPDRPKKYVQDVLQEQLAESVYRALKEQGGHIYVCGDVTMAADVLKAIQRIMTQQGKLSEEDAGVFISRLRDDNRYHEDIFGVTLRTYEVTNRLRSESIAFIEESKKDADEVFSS

SMILES | NO formation [1] [%] | NO formation [2] [%] | NO formation [3] [%]
CCCC/N=C(/N)NOC | < 0.5 | < 0.5 | < 0.5
CCCCN/C(N)=N/O | 20 | 42 | 64
CCCCN(C)C(=N)NO | < 0.5 | < 0.5 | < 0.5
N/C(=N/CC1CC1)NO | < 0.5 | < 0.5 | < 0.5
N=C(N)NCC1CC1 | < 0.5 | < 0.5 | < 0.5
CC1CC1CN=C(N)N (stereo not drawn) | < 0.5 | < 0.5 | < 0.5
C#CCC/N=C(/N)NO | < 0.5 | 28 | 37
N/C(=N\O)N1CCCC1 | < 0.5 | < 0.5 | < 0.5
N/C(=N/C1CC1)NO | 26 | < 0.5 | 70
N/C(=N\O)N1CCOCC1 | < 0.5 | < 0.5 | < 0.5
CCCC/N=C(/N)NOCc1ccccc1 | < 0.5 | < 0.5 | < 0.5
C/C=C/CN=C(N)N | < 0.5 | < 0.5 | < 0.5
C/C=C/C/N=C(/N)NO | < 0.5 | < 0.5 | 5
CC(C)NC(=N)NO | 38 | 15 | 70
CCCCN=C(N)N | < 0.5 | 6 | < 0.5
N=C(N)NCCC[C@H](N)C(=O)O | 38 | 50 | 72
